HTRA1 inh: HTRA1 (human) protease inhibition. recombinant HTRA1, FP-rhodamine activity-based probe, fluorescence polarization. AID 504803. actives 0.5% (n = 340,000). inhibition, % at 5.96 µM; in the data active means inhibition above about 36%;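 further: 0% = enzyme with DMSO and 100% = wells lacking enzyme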
pPAFAH inh: pPAFAH (human) enzyme inhibition; Q13093; recombinant pPAFAH, FP-rhodamine probe fluorescence polarization; inhibition, % at 3.39 µM; actives 1.5% (n = 330,000); AID 463082;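 active means inhibition above the mean inhibition across the screen plus 3 SD, cut at about 25% in these data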;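 further: inhibitors block binding of the rhodamine activity-based probe so polarization drops; 0% = enzyme with DMSO and 100% = wells lacking pPAFAH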
PAFAH1B2 inh: inhibitors of human PAFAH1B2; P68402; recombinant PAFAH1B2, FP-rhodamine activity probe, fluorescence polarization; inhibition, % at 3.39 µM; actives 1.2% (n = 340,000); AID 492953;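 active means inhibition above the mean of all tested compounds plus 3 SD, cut at about 24% in these data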;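 further: 0% = enzyme with DMSO and 100% = wells lacking PAFAH1B2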
ABHD4 inh: inhibitors of mouse ABHD4; Q8VD66; purified mABHD4, FP-Rh probe fluorescence polarization; inhibition, % at 8.92 µM; actives 0.54% (n = 370,000); AID 720543;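 active means inhibition exceeding the mean over every tested compound plus 3 SD, cut at about 30% in these data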;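 further: 0% = plate median of compound wells and 100% = S159A mutant with DMSO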
Target sequence (Q8VD66 whole entry, looked up): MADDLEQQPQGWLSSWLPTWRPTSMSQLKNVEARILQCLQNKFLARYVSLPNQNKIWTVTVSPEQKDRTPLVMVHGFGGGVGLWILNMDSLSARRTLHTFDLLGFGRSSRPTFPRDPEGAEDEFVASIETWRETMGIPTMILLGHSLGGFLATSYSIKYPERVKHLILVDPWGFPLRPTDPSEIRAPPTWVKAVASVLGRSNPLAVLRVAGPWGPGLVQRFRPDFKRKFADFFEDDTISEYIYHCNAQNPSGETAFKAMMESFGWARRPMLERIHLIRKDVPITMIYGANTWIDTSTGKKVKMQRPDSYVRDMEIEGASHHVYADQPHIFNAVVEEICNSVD
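Assay system: wild-type mouse ABHD4 protein; compound: single nominal dose of 8.92 µM, 0.89% DMSO final; schedule: 45 min + 60 min at 25 °C; measured by: FP readout, ex 525 nm / em 598 nm; evaluation: % inhibition of FP-Rh probe binding versus controls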
PAFAH2 FP inh: PAFAH2 (human) inhibition. AID 492956. Q99487. inhibition, % at 3.39 µM. actives 0.99% (n = 340,000). recombinant PAFAH2, FP-rhodamine activity probe, fluorescence polarization;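 active means inhibition above the mean over all tested compounds plus 3 SD, cut at about 30% in these data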;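 further: inhibitors block probe labeling of enzyme so polarization drops; 0% = enzyme with DMSO and 100% = wells lacking PAFAH2 protein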
PAFAH1B3 inh: blocks human PAF acetylhydrolase 1B catalytic subunit 3; Q15102; actives 0.28% (n = 340,000); recombinant PAFAH1B3, FP-rhodamine probe, fluorescence polarization; inhibition, % at 3.39 µM;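 active means inhibition above the screen-wide average of all tested compounds plus 3 SD, cut at about 25% in these data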;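 further: 0% = enzyme with DMSO only and 100% = wells lacking PAFAH1B3 protein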
Target sequence (Q15102 whole entry, looked up): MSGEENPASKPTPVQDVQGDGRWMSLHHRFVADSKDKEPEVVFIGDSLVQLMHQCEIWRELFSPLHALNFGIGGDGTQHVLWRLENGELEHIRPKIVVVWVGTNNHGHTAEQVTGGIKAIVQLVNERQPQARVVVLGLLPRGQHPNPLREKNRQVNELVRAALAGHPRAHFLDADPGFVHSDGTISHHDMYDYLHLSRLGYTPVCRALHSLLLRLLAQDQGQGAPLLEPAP
pPAFAH FP conf: pPAFAH (human) inhibition, confirmed; recombinant pPAFAH, FP-Rh probe fluorescence polarization; inhibition, % at 3.39 µM; shares compounds with pPAFAH inh; actives 72% (n = 2,300);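 active means mean inhibition of the triplicate above the hit cutoff set for the earlier primary screen, cut at about 25% in these data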;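 further: 0% = enzyme with DMSO and 100% = wells lacking pPAFAH enzyme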
PAFAH2 confirm: PAFAH2 (human) inhibition, confirmed; inhibition, % at 3.39 µM; actives 65% (n = 2,300); recombinant PAFAH2, FP-rhodamine activity probe, fluorescence polarization; shares compounds with PAFAH2 FP inh;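 active means mean inhibition over three repeats above a set limit taken from the earlier primary screen, cut at about 30% in these data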;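 further: inhibitor blocks binding of rhodamine activity probe so polarization falls; 0% = enzyme with DMSO and 100% = wells lacking PAFAH2 protein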
PAFAH1B3 confirm: confirmation of human PAFAH1B3 inhibitors. shares compounds with PAFAH1B3 inh. actives 30% (n = 390). inhibition, % at 3.39 µM. AID 493032. recombinant PAFAH1B3, FP-Rh activity-based probe, fluorescence polarization;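 active means average inhibition over triplicate runs above the hit cutoff set in the earlier primary screen, cut at about 25% in these data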;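 further: 0% = enzyme with DMSO and 100% = wells lacking PAFAH1B3 protein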
HTRA1 inh conf: HTRA1 (human) inhibition, confirmation | actives 66% (n = 1,600) | shares compounds with HTRA1 inh | AID 540248 | recombinant HTRA1, FP-rhodamine activity-based probe, fluorescence polarization | inhibition, % at 5.96 µM;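 active means mean inhibition over three repeats above a set limit taken from the earlier primary screen, cut at about 37% in these data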;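 further: 0% = HTRA1 with DMSO and 100% = wells lacking HTRA1; inhibitors block probe binding so polarization drops and inhibition rises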
Numbers without * were called inactive. An excerpt weighted towards active compounds, which were near 2.8% of everything screened.

Results for O=C(COC(=O)C1CCC1)NCc1ccccc1 ?
HTRA1 inh: 3.6; pPAFAH inh: 8.1; PAFAH1B2 inh: 3.0; ABHD4 inh: 1.1; PAFAH2 FP inh: 6.4; PAFAH1B3 inh: -6.2

How did CC(C)C(=O)N[C@H]1[C@H](O)CCC[C@]12C(=O)N(Cc1ccccc1)c1ccccc12 do in these assays?
ABHD4 inh: 4.2

How did COc1cc(/C=C2\CC/C(=C\c3cc(OC)c(O)c(OC)c3)C2=O)cc(OC)c1O do in these assays?
HTRA1 inh: 46.3*; pPAFAH inh: 41.7*; PAFAH1B2 inh: 17.4; ABHD4 inh: 19.9; PAFAH2 FP inh: 0.9; PAFAH1B3 inh: 2.3; pPAFAH FP conf: 39.5*; HTRA1 inh conf: 55.3*

How did CN1CCN(CC(=O)N2CCn3c4c(c5cc(C6CCCCC6)ccc53)CCCC42)CC1 (configuration not stated) do in these assays?
HTRA1 inh: 41.5*; pPAFAH inh: 36.3*; PAFAH1B2 inh: 5.4; PAFAH2 FP inh: -1.7; PAFAH1B3 inh: 9.4; pPAFAH FP conf: 53.5*; HTRA1 inh conf: 53.9*

What do the screens show for `Nc1ccccc1SCC1CSc2nc3ccccc3c(=O)n21` (configuration not stated)?
HTRA1 inh: -4.1; pPAFAH inh: 3.9; PAFAH1B2 inh: -6.8; ABHD4 inh: -4.1; PAFAH2 FP inh: 4.0; PAFAH1B3 inh: 0.5

Results for Cc1ccc(CNC2=NCCCCC2)n1C ?
HTRA1 inh: 6.7; pPAFAH inh: 53.3*; PAFAH1B2 inh: 1.1; ABHD4 inh: -1.5; PAFAH2 FP inh: 4.1; PAFAH1B3 inh: 3.8; pPAFAH FP conf: 2.9

How did CCCCn1c(/C=C/c2ccco2)nc2ccccc21 do in these assays?
HTRA1 inh: 5.4; pPAFAH inh: 16.3; PAFAH1B2 inh: -1.1; ABHD4 inh: 1.8; PAFAH2 FP inh: 4.0; PAFAH1B3 inh: 0.5

What do the screens show for `O=C(Nc1ccc(N2CCOCC2)cc1)Nc1ccc2nc(-c3ccco3)c(-c3ccco3)nc2c1`?
HTRA1 inh: 30.1; pPAFAH inh: 44.8*; PAFAH1B2 inh: 23.4; ABHD4 inh: 19.8; PAFAH2 FP inh: 3.2; PAFAH1B3 inh: 28.2*; pPAFAH FP conf: 14.0; PAFAH1B3 confirm: 18.1

How did COc1ccccc1/C=C1\SC(=S)N(CCC(=O)NNC(=O)c2ccccc2O)C1=O do in these assays?
HTRA1 inh: 39.4*; pPAFAH inh: 35.4*; PAFAH1B2 inh: 2.1; PAFAH2 FP inh: 4.6; PAFAH1B3 inh: 10.5; pPAFAH FP conf: 65.6*; HTRA1 inh conf: 68.2*

How did CCOC(=O)c1ccccc1NC(=O)COC(=O)c1ccc(C)c(S(=O)(=O)N2CCOCC2)c1 do in these assays?
HTRA1 inh: -1.3; pPAFAH inh: 3.6; PAFAH1B2 inh: -4.1; ABHD4 inh: 4.6; PAFAH2 FP inh: 16.7; PAFAH1B3 inh: 4.0

What do the screens show for `CCOC(=O)N1CCN(c2cc(NCCC(=O)O)c3c4c(onc24)-c2ccccc2C3=O)CC1`?
HTRA1 inh: 40.2*; pPAFAH inh: 54.9*; PAFAH1B2 inh: -2.8; PAFAH2 FP inh: -7.5; PAFAH1B3 inh: 8.4; pPAFAH FP conf: 37.3*

Results for Cc1ccc(/C=C2\SC(=S)N(/N=C/c3cc([N+](=O)[O-])ccc3O)C2=O)o1 ?
HTRA1 inh: 48.8*; pPAFAH inh: 63.3*; PAFAH1B2 inh: 26.3*; PAFAH2 FP inh: 73.8*; PAFAH1B3 inh: 45.9*; pPAFAH FP conf: 56.1*; HTRA1 inh conf: 38.5*

What do the screens show for `Cc1cc(O)c(Oc2cc(C)cc(O)c2O)c(O)c1`?
HTRA1 inh: 63.8*; pPAFAH inh: 39.1*; PAFAH1B2 inh: 11.1; ABHD4 inh: 29.0; PAFAH2 FP inh: 23.7; PAFAH1B3 inh: 9.6; pPAFAH FP conf: 14.8; HTRA1 inh conf: 81.1*

What do the screens show for `CCC[C@H]1[C@@H](NC(=O)c2ccc(OC)cc2)CC[C@@]23CCCN2C(=O)CCC[C@@H]13`?
ABHD4 inh: 2.1

How did COC(=O)C1=C(C)N(Cc2ccc(C(F)(F)F)cc2)C(=NCc2ccc(C(F)(F)F)cc2)NC1c1ccc(F)cc1 (configuration not stated) do in these assays?
ABHD4 inh: 26.3

Results for C[C@H]1CN([C@@H](C)CO)C(=O)c2cccc(NS(=O)(=O)c3ccc(F)cc3)c2O[C@H]1CN(C)Cc1ccc(Cl)c(Cl)c1 ?
HTRA1 inh: -21.1; pPAFAH inh: 37.3*; PAFAH1B2 inh: 3.0; ABHD4 inh: -17.8; PAFAH2 FP inh: 1.8; PAFAH1B3 inh: -3.6; pPAFAH FP conf: 45.8*

Results for COc1ccccc1CNC(=O)COC(=O)c1cc(-c2ccco2)nc2ccccc12 ?
HTRA1 inh: 2.7; pPAFAH inh: 55.7*; PAFAH1B2 inh: -2.6; ABHD4 inh: 9.0; PAFAH2 FP inh: 33.3*; PAFAH1B3 inh: 16.0; pPAFAH FP conf: 17.8; PAFAH2 confirm: 9.3

Results for O=C1CC(c2ccc(O)c(O)c2)Oc2c1ccc(O)c2O (configuration not stated) ?
HTRA1 inh: 33.5; pPAFAH inh: 59.6*; PAFAH1B2 inh: 11.8; ABHD4 inh: 27.8; PAFAH2 FP inh: 50.4*; PAFAH1B3 inh: 18.7; pPAFAH FP conf: 60.0*

How did CCOc1cc(/C=C(\C#N)c2[nH]nc(N)c2C#N)ccc1O do in these assays?
HTRA1 inh: -1.4; pPAFAH inh: 37.0*; PAFAH1B2 inh: 7.0; ABHD4 inh: 7.2; PAFAH2 FP inh: 3.0; PAFAH1B3 inh: 11.9; pPAFAH FP conf: 15.8

What do the screens show for `O=C(CNC(c1ccccc1)c1ccccc1)Nc1ccccc1F`?
HTRA1 inh: -34.4; pPAFAH inh: 47.1*; PAFAH1B2 inh: 5.9; ABHD4 inh: -3.4; PAFAH2 FP inh: 5.8; PAFAH1B3 inh: -3.8; pPAFAH FP conf: -4.0

How did COC(=O)[C@]12C[C@H](CC(=O)NCC34CC5CC(CC(C5)C3)C4)C(=O)N(CCC3=CCCCC3)C1=C[C@H](C(C)C)O[C@@H]2C1CC1 do in these assays?
ABHD4 inh: 4.1

What do the screens show for `CCNc1ccc(Br)cc(C(=O)/C=C/c2ccc(Cl)cc2)c1=O`?
HTRA1 inh: 62.9*; pPAFAH inh: 53.2*; PAFAH1B2 inh: 6.6; PAFAH2 FP inh: 28.3; PAFAH1B3 inh: 11.4; pPAFAH FP conf: 26.6*; HTRA1 inh conf: 36.1

What do the screens show for `N#Cc1ccc2nc(-c3ccc(CN4CCC(c5nc6ccccc6[nH]5)CC4)cc3)c(-c3ccccc3)nc2c1`?
ABHD4 inh: 1.4

Assay outcomes as filed in PubChem BioAssay.
